Data set [1] has as its target Multidrug resistance-associated protein 1 (Homo sapiens, UniProt P33527). Briefly: Inhibition of MRP1 (unknown origin) over-expressed in MDCK cells assessed as calcein accumulation incubated for 30 mins prior to Calcein-AM addition measured after 30 mins by fluorescence assay. Type of data set: cell-based. The method in brief:
(§1)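 MDCK-MDR1 or MDCK-MRP1 cells at 50 000 cells/well, confluent overnight. Compounds in culture medium for 30 min at 37 °C, then Calcein-AM added (2.5 μM final) for a further 30 min. Washed three times with ice-cold PBS, fluorescence read at ex 485, em 535 nm. Percent increase over untreated basal level fitted against log dose to give EC50.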

Data set [2] is described as follows: Efflux ratio of apparent permeability from basolateral to apical side over apical to basolateral side in human Caco2 cells at 100 uM after 120 mins by UV-Vis spectrophotometry. Type of data set: ADME, cell-based. Particulars: Caco-2; call rule not given here. In a few lines:
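Caco-2 cells seeded at 10 000 cells/well and grown 21 days, medium changed every 48 h for 6 days then daily; TEER checked before and after, generally >1000 Ω. Monolayers preincubated twice in HBSS (pH 7.4) 30 min at 37 °C. Drug at 100 μM in HBSS on apical or basolateral side, 120 min at 37 °C. Both sides sampled, drug quantified by UV-vis against a calibration curve. Papp computed from acceptor concentration, volume, membrane area (0.11 cm2) and time (7200 s). Ratio taken as B→A over A→B.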

The target of data set [3] is ATP-dependent translocase ABCB1 (Homo sapiens, UniProt P08183). Nature of the data set: Inhibition of MDR1 (unknown origin) over-expressed in MDCK cells assessed as calcein accumulation incubated for 30 mins prior to Calcein-AM addition measured after 30 mins by fluorescence assay. The class given is cell-based. In a few lines: as §1
The target in data set [4] is T1, Broad substrate specificity ATP-binding cassette transporter ABCG2 (Homo sapiens, UniProt Q9UNQ0).
T1 sequence (Q9UNQ0 whole entry): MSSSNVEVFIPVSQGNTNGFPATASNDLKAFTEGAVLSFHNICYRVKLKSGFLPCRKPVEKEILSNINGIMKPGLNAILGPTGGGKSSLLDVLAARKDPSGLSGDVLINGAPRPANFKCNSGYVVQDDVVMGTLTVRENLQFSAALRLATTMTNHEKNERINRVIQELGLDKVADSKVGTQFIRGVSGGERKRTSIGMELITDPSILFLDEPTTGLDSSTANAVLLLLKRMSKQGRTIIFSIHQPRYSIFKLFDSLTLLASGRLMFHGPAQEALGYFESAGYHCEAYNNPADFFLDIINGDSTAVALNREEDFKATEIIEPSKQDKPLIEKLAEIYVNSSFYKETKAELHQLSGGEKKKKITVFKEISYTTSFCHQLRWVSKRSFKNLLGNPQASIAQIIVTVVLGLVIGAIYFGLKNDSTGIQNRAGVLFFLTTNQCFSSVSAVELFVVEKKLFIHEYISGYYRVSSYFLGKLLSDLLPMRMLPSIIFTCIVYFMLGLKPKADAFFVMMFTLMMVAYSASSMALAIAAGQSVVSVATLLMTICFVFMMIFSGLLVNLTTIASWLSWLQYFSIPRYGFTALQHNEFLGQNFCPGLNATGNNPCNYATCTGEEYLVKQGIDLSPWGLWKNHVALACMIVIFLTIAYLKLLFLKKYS
Briefly: Inhibition of BCRP (unknown origin) over-expressed in MDCK cells assessed as Hoechst 33342 accumulation incubated for 30 mins prior to Hoechst 33342 addition measured after 30 mins by fluorescence assay. Type of data set: cell-based. The settings on record: 0.5 h. The method in brief: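 MDCK-BCRP cells at 30 000 cells/well, confluent overnight. Compounds in culture medium for 30 min at 37 °C, then Hoechst 33342 added (8 μM final) for 30 min. Cells fixed 20 min in 4% PFA protected from light, washed three times with ice-cold PBS, fluorescence read at ex 340/35, em 485/20 nm. Increase over untreated basal level fitted against log dose to give EC50.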

Chain of ATP-dependent translocase ABCB1 (P08183 whole entry): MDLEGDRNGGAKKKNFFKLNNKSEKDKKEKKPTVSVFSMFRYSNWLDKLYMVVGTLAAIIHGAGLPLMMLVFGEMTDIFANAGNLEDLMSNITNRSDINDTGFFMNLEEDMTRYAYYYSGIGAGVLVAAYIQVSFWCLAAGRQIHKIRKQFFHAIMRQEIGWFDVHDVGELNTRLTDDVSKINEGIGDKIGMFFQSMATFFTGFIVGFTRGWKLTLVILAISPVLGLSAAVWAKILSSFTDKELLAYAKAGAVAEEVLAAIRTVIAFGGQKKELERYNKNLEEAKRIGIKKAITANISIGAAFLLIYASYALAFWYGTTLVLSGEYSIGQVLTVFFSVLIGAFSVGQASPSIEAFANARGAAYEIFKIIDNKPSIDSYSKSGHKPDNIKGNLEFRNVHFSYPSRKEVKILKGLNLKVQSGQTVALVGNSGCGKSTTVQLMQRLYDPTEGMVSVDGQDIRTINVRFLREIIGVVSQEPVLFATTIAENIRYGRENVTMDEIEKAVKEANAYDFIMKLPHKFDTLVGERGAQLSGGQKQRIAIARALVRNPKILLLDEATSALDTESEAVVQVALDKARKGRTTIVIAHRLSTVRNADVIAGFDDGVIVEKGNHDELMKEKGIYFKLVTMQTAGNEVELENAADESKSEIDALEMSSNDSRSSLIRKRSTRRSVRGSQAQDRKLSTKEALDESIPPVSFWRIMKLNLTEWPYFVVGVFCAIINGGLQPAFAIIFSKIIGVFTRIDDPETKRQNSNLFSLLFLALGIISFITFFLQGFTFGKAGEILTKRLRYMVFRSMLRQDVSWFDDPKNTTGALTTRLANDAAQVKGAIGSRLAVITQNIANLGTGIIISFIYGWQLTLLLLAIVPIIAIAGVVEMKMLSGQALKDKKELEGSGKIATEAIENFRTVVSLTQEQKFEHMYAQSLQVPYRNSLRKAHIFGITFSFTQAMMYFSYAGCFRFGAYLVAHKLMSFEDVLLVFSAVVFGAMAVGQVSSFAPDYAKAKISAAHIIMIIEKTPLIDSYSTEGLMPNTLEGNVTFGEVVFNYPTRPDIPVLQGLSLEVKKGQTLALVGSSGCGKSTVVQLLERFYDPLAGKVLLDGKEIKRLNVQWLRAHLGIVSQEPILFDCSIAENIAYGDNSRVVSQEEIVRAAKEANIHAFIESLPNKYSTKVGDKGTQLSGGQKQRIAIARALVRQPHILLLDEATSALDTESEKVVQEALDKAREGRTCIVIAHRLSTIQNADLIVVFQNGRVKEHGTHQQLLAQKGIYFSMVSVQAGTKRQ
Chain of Multidrug resistance-associated protein 1 (P33527 whole entry): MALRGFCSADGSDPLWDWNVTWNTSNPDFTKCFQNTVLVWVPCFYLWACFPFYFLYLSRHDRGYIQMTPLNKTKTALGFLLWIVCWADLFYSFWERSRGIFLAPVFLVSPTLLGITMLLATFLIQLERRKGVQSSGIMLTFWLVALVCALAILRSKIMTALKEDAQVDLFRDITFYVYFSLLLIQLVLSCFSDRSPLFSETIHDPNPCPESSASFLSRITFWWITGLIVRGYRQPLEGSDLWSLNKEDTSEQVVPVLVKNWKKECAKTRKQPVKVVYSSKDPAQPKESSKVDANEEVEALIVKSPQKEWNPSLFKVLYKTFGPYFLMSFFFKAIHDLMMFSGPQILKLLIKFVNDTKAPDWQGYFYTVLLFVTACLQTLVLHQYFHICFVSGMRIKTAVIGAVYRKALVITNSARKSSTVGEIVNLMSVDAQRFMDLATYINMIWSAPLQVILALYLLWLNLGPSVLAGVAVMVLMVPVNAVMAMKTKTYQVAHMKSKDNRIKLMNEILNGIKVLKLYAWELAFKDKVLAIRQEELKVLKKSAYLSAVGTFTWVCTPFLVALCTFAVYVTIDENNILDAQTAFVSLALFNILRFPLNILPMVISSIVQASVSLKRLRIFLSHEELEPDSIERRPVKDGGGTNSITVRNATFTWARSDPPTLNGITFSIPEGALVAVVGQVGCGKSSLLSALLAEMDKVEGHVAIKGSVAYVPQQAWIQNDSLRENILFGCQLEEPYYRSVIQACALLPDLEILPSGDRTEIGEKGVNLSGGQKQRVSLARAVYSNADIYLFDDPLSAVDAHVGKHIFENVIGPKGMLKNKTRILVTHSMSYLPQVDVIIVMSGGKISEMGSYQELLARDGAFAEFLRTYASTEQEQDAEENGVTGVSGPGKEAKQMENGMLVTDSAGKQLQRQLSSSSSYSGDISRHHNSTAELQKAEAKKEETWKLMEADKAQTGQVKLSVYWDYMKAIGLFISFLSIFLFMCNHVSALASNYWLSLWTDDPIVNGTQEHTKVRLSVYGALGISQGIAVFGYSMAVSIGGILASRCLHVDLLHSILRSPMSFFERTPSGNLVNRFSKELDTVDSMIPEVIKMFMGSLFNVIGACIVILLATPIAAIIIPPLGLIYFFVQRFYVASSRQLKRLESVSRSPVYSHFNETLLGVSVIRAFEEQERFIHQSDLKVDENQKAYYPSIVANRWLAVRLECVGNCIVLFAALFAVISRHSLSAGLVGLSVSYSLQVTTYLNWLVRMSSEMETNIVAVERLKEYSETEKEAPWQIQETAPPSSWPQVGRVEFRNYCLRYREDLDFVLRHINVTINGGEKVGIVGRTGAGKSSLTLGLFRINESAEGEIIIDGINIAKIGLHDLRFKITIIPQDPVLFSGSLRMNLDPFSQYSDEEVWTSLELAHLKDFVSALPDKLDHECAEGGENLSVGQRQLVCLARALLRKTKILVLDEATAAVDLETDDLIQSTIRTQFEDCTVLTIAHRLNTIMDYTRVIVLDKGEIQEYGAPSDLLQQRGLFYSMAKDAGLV

Take `COc1cc2c(cc1OC)CN(CCCC1CCCc3c(OC)cccc31)CC2` (stereo not drawn): in data set [1] (mdck), the EC50 entry was “Not Active”. Moreover, in data set [2], the efflux ratio at 2 h, 100 µM stood at 4.4.

In the case of `COc1cc2c(cc1OC)CN(Cc1ccc(-c3ccc(O)cc3)cc1)CC2`, in data set [3] (read-out: EC50), the 50% effective concentration (EC50) is 9300 nM.

With `COc1ccc(-c2ccc(CN3CCc4cc(OC)c(OC)cc4C3)cc2)cc1`, the EC50 entry in data set [1] (mdck) is reported as “Not Active”. Besides, in data set [2], the efflux ratio at 2 h, 100 µM amounted to 4.4.

In the case of `COc1ccc(-c2ccc3c(c2)C=C(CC(=O)N2CCc4cc(OC)c(OC)cc4C2)CO3)cc1`, the results for the concentration for a half-maximal effect (EC50) in data set [3] (read-out: EC50) and in data set [1] (mdck) were 5800 nM and “Not Active”, respectively. For the same compound, in data set [4], the “inhibition (INH)” value was “Not Active”. Also, the efflux ratio at 2 h, 100 µM in data set [2] came out at 3.2.

`COc1ccc(-c2ccc(C(=O)N3CCc4cc(OC)c(OC)cc4C3)o2)cc1`: the results for the EC50 in data set [3] (read-out: EC50) and in data set [1] (mdck) were 910 nM and “Not Active”, respectively. Also, the “inhibition (INH)” value in data set [4] was “Not Active”. Further, the efflux ratio at 2 h, 100 µM in data set [2] came to 5.2.

With `COc1cc2c(cc1OC)CN(C(=O)c1ccc(-c3ccc(O)cc3)o1)CC2`, the values for the EC50 in data set [3] (read-out: EC50) and in data set [1] (mdck) were 6400 nM and “Not Active”, respectively. Also, the “inhibition (INH)” value in data set [4] is listed as “Not Active”. In addition, the efflux ratio at 2 h, 100 µM in data set [2] was determined as 4.5.

Regarding `COc1ccc(-c2ccc(CN3CCc4cc(OC)c(OC)cc4C3)o2)cc1`, the 50% effective concentration (EC50) in data set [3] (read-out: EC50) is 4300 nM; in data set [1] (mdck), “Not Active”. In addition, the “inhibition (INH)” value in data set [4] is given as “Not Active”. In addition, the efflux ratio at 2 h, 100 µM in data set [2] is 3.7.

Turning to `COc1cc2c(cc1OC)CN(Cc1ccc(-c3ccc(O)cc3)o1)CC2`, the 50% effective concentration (EC50) in data set [3] (read-out: EC50) was 8100 nM; in data set [1] (mdck), “Not Active”. The “inhibition (INH)” value in data set [4] was “Not Active”. Further, in data set [2], the efflux ratio at 2 h, 100 µM came out at 5.7.

Regarding `COc1ccc(-c2ccc(CC(=O)N3CCc4cc(OC)c(OC)cc4C3)cc2)cc1`, the values for the concentration giving a half-maximal response (EC50) in data set [3] (read-out: EC50) and in data set [1] (read-out: EC50) were 800 nM and 10000 nM, respectively. In data set [4], the “inhibition (INH)” value is listed as “Not Active”. The efflux ratio at 2 h, 100 µM in data set [2] turned out to be 3.9.

On to `COc1ccc(-c2ccc(CCN3CCc4cc(OC)c(OC)cc4C3)cc2)cc1`, for which the EC50 in data set [3] (read-out: EC50) is 570 nM; in data set [1] (mdck), “Not Active”. In data set [4], the “inhibition (INH)” value is given as “Not Active”. The efflux ratio at 2 h, 100 µM in data set [2] turned out to be 38.

For `COc1cc2c(cc1OC)CN(CCc1ccc(-c3ccc(F)cc3)cc1)CC2`, the 50% effective concentration (EC50) in data set [3] (read-out: EC50) was 2000 nM; in data set [1] (mdck), “Not Active”. Besides, the “inhibition (INH)” value in data set [4] is “Not Active”. In data set [2], the efflux ratio at 2 h, 100 µM was 3.8.

Consider `COc1cc2c(cc1OC)CN(Cc1ccc(-c3ccc(F)cc3)cc1)CC2`, for which the half-maximal effective concentration (EC50) in data set [3] (read-out: EC50) was 4900 nM; in data set [1] (mdck), “Not Active”. Further, the “inhibition (INH)” value in data set [4] is “Not Active”. Moreover, the efflux ratio at 2 h, 100 µM in data set [2] was 3.8.

Take `COc1ccc(-c2ccc(OCCCN3CCc4cc(OC)c(OC)cc4C3)cc2)cc1`: the figures for the EC50 in data set [3] (read-out: EC50) and in data set [1] (mdck) were 1300 nM and “Not Active”, respectively. Further, the “inhibition (INH)” value in data set [4] was “Not Active”. The efflux ratio at 2 h, 100 µM in data set [2] turned out to be 7.9.

Consider `COc1ccc(-c2ccc(OCCN3CCc4cc(OC)c(OC)cc4C3)cc2)cc1`, for which the EC50 in data set [3] (read-out: EC50) is 930 nM; in data set [1] (mdck), “Not Active”. Moreover, the “inhibition (INH)” value in data set [4] was “Not Active”. Also, the efflux ratio at 2 h, 100 µM in data set [2] was found to be 47.

For the compound `COc1ccc(-c2ccc(NCCCN3CCc4cc(OC)c(OC)cc4C3)cc2)cc1`, the EC50 in data set [3] (read-out: EC50) is 1800 nM; in data set [1] (mdck), “Not Active”. Moreover, in data set [4], the “inhibition (INH)” value is on record as “Not Active”. The efflux ratio at 2 h, 100 µM in data set [2] worked out at 2.2.

Turning to `COc1cc2c(cc1OC)CN(CCCCOc1ccc(-c3ccc(O)cc3)cc1)CC2`, the EC50 result in data set [3] (mdck) and in data set [1] (mdck) was “Not Active” each time. The “inhibition (INH)” value in data set [4] is reported as “Not Active”. The efflux ratio at 2 h, 100 µM in data set [2] stood at 1.5.

Take `COc1ccc(-c2ccc(OCCCCN3CCc4cc(OC)c(OC)cc4C3)cc2)cc1`: the half-maximal effective concentration (EC50) in data set [3] (read-out: EC50) was 4 nM; in data set [1] (mdck), “Not Active”. Also, the “inhibition (INH)” value in data set [4] is “Not Active”. The efflux ratio at 2 h, 100 µM in data set [2] was 6.6.

On to `COc1ccc(-c2ccc3c(c2)C=C(CCN2CCc4cc(OC)c(OC)cc4C2)CO3)cc1`, for which the EC50 in data set [3] (read-out: EC50) is 1200 nM; in data set [1] (mdck), “Not Active”. Besides, the “inhibition (INH)” value in data set [4] is given as “Not Active”. In addition, the efflux ratio at 2 h, 100 µM in data set [2] is 4.9.

In the case of `COc1cc2c(cc1OC)CN(CCc1ccccc1-c1cccc(O)c1)CC2`, the EC50 in data set [3] (read-out: EC50) is 230 nM; in data set [1] (mdck), “Not Active”. Moreover, the “inhibition (INH)” value in data set [4] is recorded as “Not Active”. The efflux ratio at 2 h, 100 µM in data set [2] stood at 3.2.

For `COc1cccc(-c2ccccc2CCN2CCc3cc(OC)c(OC)cc3C2)c1`, the values for the concentration for a half-maximal effect (EC50) in data set [3] (read-out: EC50) and in data set [1] (read-out: EC50) were 69 nM and 23000 nM, respectively. Further, the “inhibition (INH)” value in data set [4] is listed as “Not Active”. Moreover, in data set [2], the efflux ratio at 2 h, 100 µM stood at 4.1.
